Results published in ChEMBL document CHEMBL1156899, “Novel 1,3-dihydro-benzimidazol-2-ones and their analogues as potent non-nucleoside HIV-1 reverse transcriptase inhibitors” (Bioorg Med Chem, 2010).

What was measured:
[1] = Selectivity index, ratio of CC50 for human MT4 cells to EC50 for HIV1 3B; assay type: toxicity, cell-based; details: read-out: Ratio CC50/EC50
[2] = biological target: Human immunodeficiency virus type 1 reverse transcriptase (Human immunodeficiency virus 1, UniProt Q72547, Y181I); test: Inhibition of HIV1 reverse transcriptase Y181I mutant by RNA-dependent DNA polymerase activity assay
[3] = test system: Human immunodeficiency virus 1; test: Antiviral activity against HIV1 3B infected in human MT4 cells assessed inhibition of viral-induced cytopathic effect after 5 days; assay type: functional, organism-based; details: Human immunodeficiency virus 1, 3B, MT4, 120 h
Outline: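 MT-4 cells infected with HIV-1 IIIB at about 100 times the CCID50 per mL of suspension, then mixed 1:1 with serial compound dilutions and incubated at 37 °C for five days. Viable cell number was then determined.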

[4] = Cytotoxicity in human MT4 cells assessed as reduction in cell viability; assay type: cell-based
[5] = biological target: Human immunodeficiency virus type 1 reverse transcriptase (Human immunodeficiency virus 1, UniProt Q72547); test: Inhibition of RNA-dependent DNA polymerase activity of HIV1 reverse transcriptase using poly(rA)/pligo(dT) template
[6] = biological target: Human immunodeficiency virus type 1 reverse transcriptase (Human immunodeficiency virus 1, UniProt Q72547, K103N); test: Inhibition of HIV1 reverse transcriptase K103N mutant by RNA-dependent DNA polymerase activity assay
[7] = biological target: Human immunodeficiency virus type 1 reverse transcriptase (Human immunodeficiency virus 1, UniProt Q72547, L100I); test: Inhibition of HIV1 reverse transcriptase L100I mutant by RNA-dependent DNA polymerase activity assay

Cc1cc(C)c(C)c(S(=O)(=O)n2c(=O)[nH]c3ccc(Cl)cc32)c1C
selectivity ratio [1]: > 5410 | IC50 [2]: > 40 µM | EC50 [3]: 63 nM | CC50 [4]: ≥ 343 µM | IC50 [5]: 40 nM | IC50 [6]: > 40 µM | IC50 [7]: 180 nM

Cc1ccc(S(=O)(=O)n2c(=O)[nH]c3ccc(Cl)cc32)c(C)c1
selectivity ratio [1]: 327 | EC50 [3]: 120 nM | CC50 [4]: 39.3 µM | IC50 [5]: 630 nM

Cc1cc(C)cc(S(=O)(=O)n2c(=O)[nH]c3ccc(Cl)nc32)c1
selectivity ratio [1]: > 10500 | IC50 [2]: 27 µM | EC50 [3]: 26 nM | CC50 [4]: > 272 µM | IC50 [5]: 20 nM | IC50 [6]: 2.8 µM | IC50 [7]: 70 nM

O=c1[nH]c2ccc(Cl)cc2n1S(=O)(=O)c1cccc(OC(F)(F)F)c1
selectivity ratio [1]: > 35 | EC50 [3]: 3660 nM | CC50 [4]: > 128 µM | IC50 [5]: 305 nM

O=C1Nc2ccc(Cl)cc2[C@@](C#CC2CC2)(C(F)(F)F)O1 [EFAVIRENZ]
CC50 [4]: > 6 µM

Cc1ccc(C)c(S(=O)(=O)n2c(=O)[nH]c3ccc(Cl)cc32)c1
selectivity ratio [1]: > 37100 | IC50 [2]: > 40 µM | EC50 [3]: 9.7 nM | CC50 [4]: > 371 µM | IC50 [5]: 49 nM | IC50 [6]: > 40 µM | IC50 [7]: 380 nM

Cc1cc(C)cc(S(=O)(=O)n2c(=O)[nH]c3ccc(Cl)cc32)c1
selectivity ratio [1]: 17800 | IC50 [2]: > 40 µM | EC50 [3]: 2.2 nM | IC50 [6]: 0.4 µM | IC50 [7]: 9 nM

O=c1[nH]c2ccc(Cl)cc2n1S(=O)(=O)c1cc(C(F)(F)F)cc(C(F)(F)F)c1
selectivity ratio [1]: 104 | EC50 [3]: 310 nM | CC50 [4]: 32.3 µM | IC50 [5]: 310 nM

Cc1ccnc2c1NC(=O)c1cccnc1N2C1CC1 [NEVIRAPINE]
CC50 [4]: > 15 µM

Cc1ccccc1S(=O)(=O)n1c(=O)[nH]c2ccc(Cl)cc21
selectivity ratio [1]: > 201 | EC50 [3]: 1920 nM | CC50 [4]: > 387 µM | IC50 [5]: 269 nM

Cc1c(C)c(C)c(S(=O)(=O)n2c(=O)[nH]c3ccc(Cl)cc32)c(C)c1C
selectivity ratio [1]: 1830 | IC50 [2]: > 40 µM | EC50 [3]: 129 nM | CC50 [4]: 236 µM | IC50 [5]: 47 nM | IC50 [6]: 6.7 µM | IC50 [7]: 80 nM

COc1cccc(S(=O)(=O)n2c(=O)[nH]c3ccc(Cl)cc32)c1
selectivity ratio [1]: > 10500 | IC50 [2]: > 40 µM | EC50 [3]: 35 nM | CC50 [4]: > 369 µM | IC50 [5]: 52 nM | IC50 [6]: 10.9 µM | IC50 [7]: 330 nM

Cc1ccc(S(=O)(=O)n2c(=O)[nH]c3ccc(Cl)cc32)cc1C
selectivity ratio [1]: > 61900 | IC50 [2]: > 40 µM | EC50 [3]: 6 nM | CC50 [4]: > 371 µM | IC50 [5]: 4 nM | IC50 [6]: 2.61 µM | IC50 [7]: 30 nM

Cc1cccc(S(=O)(=O)n2c(=O)[nH]c3ccc(Cl)cc32)c1
selectivity ratio [1]: > 20500 | IC50 [2]: > 40 µM | EC50 [3]: 15.1 nM | CC50 [4]: > 308 µM | IC50 [5]: 21 nM | IC50 [6]: 10 µM | IC50 [7]: 70 nM

Cc1ccc(S(=O)(=O)n2c(=O)[nH]c3ccc(Cl)cc32)cc1
selectivity ratio [1]: 2900 | EC50 [3]: 46 nM | CC50 [4]: 134 µM | IC50 [5]: 149 nM

O=c1[nH]c2ccc(Cl)cc2n1S(=O)(=O)c1cccc(C(F)(F)F)c1
selectivity ratio [1]: > 664 | EC50 [3]: 500 nM | CC50 [4]: > 332 µM | IC50 [5]: 1720 nM

Cc1cc(C)c(S(=O)(=O)n2c(=O)[nH]c3ccc(Cl)cc32)c(C)c1
selectivity ratio [1]: > 355 | IC50 [2]: > 40 µM | EC50 [3]: 1000 nM | CC50 [4]: > 356 µM | IC50 [5]: 1.2 nM | IC50 [6]: > 40 µM | IC50 [7]: 10 nM
